Data: ChEMBL document CHEMBL4350961, “Discovery of Pyrrolo[3,2- d]pyrimidin-4-one Derivatives as a New Class of Potent and Cell-Active Inhibitors of P300/CBP-Associated Factor Bromodomain” (J Med Chem, 2019)
Calls of active or inactive are those of the source.

Assays:
[1] = biological target: T1, Histone acetyltransferase KAT2B (Homo sapiens, UniProt Q92831); assay: Inhibition of biotinylated peptide binding to human GST-tagged PCAF bromodomain expressed in Escherichia coli Rosetta (DE3) measured after 15 hrs by HTRF assay
[2] = biological target: ATPase family AAA domain-containing protein 2 (Homo sapiens) (UniProt Q6PL18); assay: Binding affinity to human partial length ATAD2A (Q981 to R1108 residues) expressed in bacterial expression system at 1 uM by BROMOscan assay
How it was run: (§1)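 BROMOscan bromodomain cross-screen run by an outside service, compound at 1 µM against 32 recombinant bromodomains. Binding given as percent of control.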

[3] = biological target: T1, Histone acetyltransferase KAT2B; assay: Binding affinity to human partial length PCAF (G715 to D831 residues) expressed in bacterial expression system at 1 uM by BROMOscan assay; how it was run: as §1
[4] = biological target: Transcription initiation factor TFIID subunit 1 (Homo sapiens) (UniProt P21675); assay: Binding affinity to human partial length TAF1 bromodomain 2 (D1521 to D1656 residues) expressed in bacterial expression system at 1 uM by BROMOscan assay; how it was run: as §1
[5] = system: Tyrosine-protein kinase ABL1 (Homo sapiens), P00519 [Y253F]; assay: Inhibition of recombinant human ABL Y253F mutant (27 to end residues) at 10 uM using EAIYAAPFAKKK as substrate measured after 40 mins in presence of [gamma33P]ATP by scintillation counting method
[6] = biological target: Aurora kinase C (Homo sapiens) (UniProt Q9UQB9); assay: Inhibition of recombinant human AURKC (35 to end residues) at 10 uM using AKRRRLSSLRA as substrate measured after 40 mins in presence of [gamma33P]ATP by scintillation counting method
[7] = system: Tyrosine-protein kinase BTK (Homo sapiens), Q06187 [R28H]; assay: Inhibition of full-length recombinant human BTK R28H mutant at 10 uM using LSNLYHQGKFLQTFCGSPLYRRR as substrate measured after 40 mins in presence of [gamma33P]ATP by scintillation counting method
How it was run: (§2)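 Kinase panel of 422 kinases screened by Eurofins KinaseProfiler at a single test-compound concentration of 10 µM.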

[8] = biological target: Calcium/calmodulin-dependent protein kinase type 1B (Homo sapiens) (UniProt Q6P2M8); assay: Inhibition of recombinant full-length human CaMK1beta at 10 uM using calmodulin as substrate measured after 40 mins in presence of [gamma33P]ATP by scintillation counting method
[9] = biological target: Casein kinase I isoform gamma-1 (Homo sapiens) (UniProt Q9HCP0); assay: Inhibition of recombinant human CK1gamma1 (25 to 355 residues) at 10 uM using KRRRALS(p)VASLPGL as substrate measured after 40 mins in presence of [gamma33P]ATP by scintillation counting method
[10] = biological target: Dual specificity protein kinase CLK1 (Homo sapiens) (UniProt P49759); assay: Inhibition of recombinant human CLK1 (130 to end residues) at 10 uM using ERMRPRKRQGSVRRRV as substrate measured after 40 mins in presence of [gamma33P]ATP by scintillation counting method
[11] = biological target: Citron Rho-interacting kinase (Homo sapiens) (UniProt O14578); assay: Inhibition of recombinant human CRIK at 10 uM using KKLRRTLSVA as substrate measured after 120 mins in presence of [gamma33P]ATP by scintillation counting method
[12] = biological target: Tyrosine-protein kinase Fer (Homo sapiens) (UniProt P16591); assay: Inhibition of recombinant human FER (541 to end residues) at 10 uM using KKKSPGEYVNIEFG as substrate measured after 40 mins in presence of [gamma33P]ATP by scintillation counting method
[13] = biological target: Tyrosine-protein kinase Fgr (Homo sapiens) (UniProt P09769); assay: Inhibition of recombinant human FGR (2 to end residues) at 10 uM using poly(Glu, Tyr) 4:1 as substrate measured after 40 mins in presence of [gamma33P]ATP by scintillation counting method
[14] = system: Homeodomain-interacting protein kinase 2 (Homo sapiens), Q9H2X6 [UNDEFINED MUTATION]; assay: Inhibition of recombinant human HIPK2 I471N mutant (165 to 564 residues) at 10 uM using myelin basic protein as substrate measured after 40 mins in presence of [gamma33P]ATP by scintillation counting method
[15] = biological target: Homeodomain-interacting protein kinase 3 (Homo sapiens) (UniProt Q9H422); assay: Inhibition of recombinant human HIPK3 (161 to 562 residues) at 10 uM using myelin basic protein as substrate measured after 40 mins in presence of [gamma33P]ATP by scintillation counting method
[16] = biological target: Tyrosine-protein kinase Lyn (Mus musculus) (UniProt P25911); assay: Inhibition of mouse Lyn at 10 uM
[17] = biological target: Leucine-rich repeat serine/threonine-protein kinase 2 (Homo sapiens) (UniProt Q5S007); assay: Inhibition of recombinant human LRRK2 (970 to end residues) at 10 uM using RLGRDKYKTLRQIRQ as substrate measured after 40 mins in presence of [gamma33P]ATP by scintillation counting method
[18] = system: Hepatocyte growth factor receptor (Homo sapiens), P08581 [D1228H]; assay: Inhibition of recombinant human MET A1209G/V1290L/D1246H mutant (974 to end residues) at 10 uM using KKKGQEEEYVFIE as substrate measured after 40 mins in presence of [gamma33P]ATP by scintillation counting method
[19] = system: Protein kinase C eta type (Homo sapiens), P24723 [UNDEFINED MUTATION]; assay: Inhibition of recombinant human PKCeta V108L/G109R/L392Q mutant (2 to end residues) at 10 uM using ERMRPRKRQGSVRRRV as substrate measured after 40 mins in presence of [gamma33P]ATP by scintillation counting method
Homo sapiens = organism: Homo sapiens; assay: Inhibition of human Ros V2262A mutant (1883 to end residues) using KKKSPGEYVNIEFG as substrate measured after 40 mins in presence of [gamma33P]ATP by scintillation counting method; how it was run: as §2
[20] = biological target: TGF-beta receptor type-2 (Homo sapiens) (UniProt P37173); assay: Inhibition of human TGFBR2 (188 to end residues) using myelin basic protein as substrate measured after 120 mins in presence of [gamma33P]ATP by scintillation counting method
[21] = biological target: BDNF/NT-3 growth factors receptor (Homo sapiens) (UniProt Q16620); assay: Inhibition of human TrkB (455 to end residues) using poly(Glu, Tyr) 4:1 as substrate measured after 40 mins in presence of [gamma33P]ATP by scintillation counting method
[22] = biological target: DNA-dependent protein kinase catalytic subunit (Homo sapiens) (UniProt P78527); assay: Inhibition of recombinant full-length human DNA-PK at 10 uM using GST-cMyc-p53 as substrate measured after 40 mins by fluorescence assay

Chain of ATPase family AAA domain-containing protein 2 (Homo sapiens) (Q6PL18 whole entry, the tested form may be a part): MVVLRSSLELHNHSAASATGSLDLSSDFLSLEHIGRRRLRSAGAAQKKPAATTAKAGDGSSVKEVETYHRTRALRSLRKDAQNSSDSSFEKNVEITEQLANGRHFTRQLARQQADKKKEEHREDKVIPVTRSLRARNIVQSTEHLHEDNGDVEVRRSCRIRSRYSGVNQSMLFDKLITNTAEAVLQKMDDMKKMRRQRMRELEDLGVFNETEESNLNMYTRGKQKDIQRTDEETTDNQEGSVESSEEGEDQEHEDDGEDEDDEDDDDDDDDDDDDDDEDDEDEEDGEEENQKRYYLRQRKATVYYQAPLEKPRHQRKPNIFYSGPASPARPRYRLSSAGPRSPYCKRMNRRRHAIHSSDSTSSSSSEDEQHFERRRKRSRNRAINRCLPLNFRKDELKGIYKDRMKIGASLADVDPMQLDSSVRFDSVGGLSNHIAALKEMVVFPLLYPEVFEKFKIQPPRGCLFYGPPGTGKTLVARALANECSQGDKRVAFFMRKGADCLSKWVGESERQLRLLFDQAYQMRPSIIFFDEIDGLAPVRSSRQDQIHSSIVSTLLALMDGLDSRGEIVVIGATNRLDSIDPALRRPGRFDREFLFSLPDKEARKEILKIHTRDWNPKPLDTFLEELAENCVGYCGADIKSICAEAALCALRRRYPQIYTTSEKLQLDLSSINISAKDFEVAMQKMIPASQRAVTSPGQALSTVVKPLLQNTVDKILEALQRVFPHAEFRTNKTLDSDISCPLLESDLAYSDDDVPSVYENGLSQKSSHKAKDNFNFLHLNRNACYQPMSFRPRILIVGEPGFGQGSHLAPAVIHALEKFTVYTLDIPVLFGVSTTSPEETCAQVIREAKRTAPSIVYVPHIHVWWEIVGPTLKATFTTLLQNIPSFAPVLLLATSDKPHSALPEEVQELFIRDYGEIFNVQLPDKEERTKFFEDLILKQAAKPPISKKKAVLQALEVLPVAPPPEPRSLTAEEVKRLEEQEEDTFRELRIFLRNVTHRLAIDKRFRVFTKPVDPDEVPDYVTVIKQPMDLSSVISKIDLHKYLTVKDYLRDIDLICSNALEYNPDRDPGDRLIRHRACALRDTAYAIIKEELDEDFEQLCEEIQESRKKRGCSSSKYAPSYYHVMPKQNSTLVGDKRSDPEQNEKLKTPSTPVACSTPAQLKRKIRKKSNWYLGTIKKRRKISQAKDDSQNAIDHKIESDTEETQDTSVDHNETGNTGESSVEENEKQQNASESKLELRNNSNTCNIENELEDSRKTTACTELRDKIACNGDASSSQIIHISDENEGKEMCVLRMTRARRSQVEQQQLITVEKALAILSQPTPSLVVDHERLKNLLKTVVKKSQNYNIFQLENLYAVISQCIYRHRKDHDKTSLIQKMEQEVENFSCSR
Chain of Tyrosine-protein kinase Fgr (Homo sapiens) (P09769 2-529 limits assumed): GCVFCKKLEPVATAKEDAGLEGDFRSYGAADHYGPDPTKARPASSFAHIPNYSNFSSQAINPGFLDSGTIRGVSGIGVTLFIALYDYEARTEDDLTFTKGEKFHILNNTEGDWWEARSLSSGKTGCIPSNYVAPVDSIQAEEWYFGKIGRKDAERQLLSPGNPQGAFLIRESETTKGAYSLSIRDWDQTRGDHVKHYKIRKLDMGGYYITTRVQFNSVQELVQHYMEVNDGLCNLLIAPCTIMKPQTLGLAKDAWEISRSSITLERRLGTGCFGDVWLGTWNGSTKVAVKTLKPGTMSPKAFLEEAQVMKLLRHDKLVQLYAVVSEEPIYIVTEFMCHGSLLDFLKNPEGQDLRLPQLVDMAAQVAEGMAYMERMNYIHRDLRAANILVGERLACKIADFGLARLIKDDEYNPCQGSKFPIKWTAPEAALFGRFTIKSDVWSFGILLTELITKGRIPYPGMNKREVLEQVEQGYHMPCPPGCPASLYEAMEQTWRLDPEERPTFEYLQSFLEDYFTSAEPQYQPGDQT
Chain of Citron Rho-interacting kinase (Homo sapiens) (O14578 whole entry): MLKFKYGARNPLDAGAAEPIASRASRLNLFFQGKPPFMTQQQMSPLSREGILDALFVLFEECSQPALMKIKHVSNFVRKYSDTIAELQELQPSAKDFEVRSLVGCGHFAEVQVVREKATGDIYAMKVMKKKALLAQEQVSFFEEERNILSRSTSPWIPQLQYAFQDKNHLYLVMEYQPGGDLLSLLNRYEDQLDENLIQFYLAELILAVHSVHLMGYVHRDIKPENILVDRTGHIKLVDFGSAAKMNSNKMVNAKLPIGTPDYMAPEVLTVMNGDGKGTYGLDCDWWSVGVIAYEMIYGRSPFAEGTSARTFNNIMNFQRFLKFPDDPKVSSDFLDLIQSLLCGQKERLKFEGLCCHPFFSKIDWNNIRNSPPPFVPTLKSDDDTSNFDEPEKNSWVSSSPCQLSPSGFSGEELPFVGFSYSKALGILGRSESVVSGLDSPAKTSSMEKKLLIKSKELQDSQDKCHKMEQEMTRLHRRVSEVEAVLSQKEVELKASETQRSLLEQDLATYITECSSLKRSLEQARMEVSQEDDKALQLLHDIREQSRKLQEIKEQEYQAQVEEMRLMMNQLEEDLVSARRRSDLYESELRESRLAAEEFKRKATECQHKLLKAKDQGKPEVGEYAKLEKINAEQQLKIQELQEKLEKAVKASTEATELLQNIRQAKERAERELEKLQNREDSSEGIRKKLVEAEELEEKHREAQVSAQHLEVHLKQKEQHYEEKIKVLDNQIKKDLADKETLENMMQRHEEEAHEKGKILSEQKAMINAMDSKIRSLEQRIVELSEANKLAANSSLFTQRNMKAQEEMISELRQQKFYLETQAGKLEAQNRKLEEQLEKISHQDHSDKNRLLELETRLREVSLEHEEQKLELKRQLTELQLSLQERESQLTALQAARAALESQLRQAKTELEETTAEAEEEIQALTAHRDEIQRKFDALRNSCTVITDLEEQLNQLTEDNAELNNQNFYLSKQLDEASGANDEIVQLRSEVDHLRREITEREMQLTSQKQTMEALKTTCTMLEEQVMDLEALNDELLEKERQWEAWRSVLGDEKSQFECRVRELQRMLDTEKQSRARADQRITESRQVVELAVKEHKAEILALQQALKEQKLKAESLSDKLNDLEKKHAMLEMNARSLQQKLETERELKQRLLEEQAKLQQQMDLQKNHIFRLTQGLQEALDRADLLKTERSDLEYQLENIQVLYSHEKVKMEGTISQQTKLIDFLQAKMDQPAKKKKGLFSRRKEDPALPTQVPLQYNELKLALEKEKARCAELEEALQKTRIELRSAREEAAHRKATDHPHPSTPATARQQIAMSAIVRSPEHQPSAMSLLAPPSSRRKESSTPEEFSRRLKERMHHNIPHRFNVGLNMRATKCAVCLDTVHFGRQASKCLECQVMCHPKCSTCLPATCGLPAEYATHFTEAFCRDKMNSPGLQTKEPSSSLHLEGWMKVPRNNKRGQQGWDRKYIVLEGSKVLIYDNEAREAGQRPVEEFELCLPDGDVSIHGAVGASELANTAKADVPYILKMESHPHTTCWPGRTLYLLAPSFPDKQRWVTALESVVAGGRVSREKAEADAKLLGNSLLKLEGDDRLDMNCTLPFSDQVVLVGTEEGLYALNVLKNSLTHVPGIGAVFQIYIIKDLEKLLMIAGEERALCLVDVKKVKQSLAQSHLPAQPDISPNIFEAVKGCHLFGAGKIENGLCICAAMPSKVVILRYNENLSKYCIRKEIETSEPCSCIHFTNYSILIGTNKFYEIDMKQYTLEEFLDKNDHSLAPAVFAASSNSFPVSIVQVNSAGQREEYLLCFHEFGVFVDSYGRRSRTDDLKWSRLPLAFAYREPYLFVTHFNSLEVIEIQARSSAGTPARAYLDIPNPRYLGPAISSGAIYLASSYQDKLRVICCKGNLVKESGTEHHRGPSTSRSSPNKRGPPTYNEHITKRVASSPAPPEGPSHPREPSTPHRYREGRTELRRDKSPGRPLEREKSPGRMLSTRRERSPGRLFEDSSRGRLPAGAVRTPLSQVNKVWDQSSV
Chain of Tyrosine-protein kinase Fer (Homo sapiens) (P16591 whole entry, looked up): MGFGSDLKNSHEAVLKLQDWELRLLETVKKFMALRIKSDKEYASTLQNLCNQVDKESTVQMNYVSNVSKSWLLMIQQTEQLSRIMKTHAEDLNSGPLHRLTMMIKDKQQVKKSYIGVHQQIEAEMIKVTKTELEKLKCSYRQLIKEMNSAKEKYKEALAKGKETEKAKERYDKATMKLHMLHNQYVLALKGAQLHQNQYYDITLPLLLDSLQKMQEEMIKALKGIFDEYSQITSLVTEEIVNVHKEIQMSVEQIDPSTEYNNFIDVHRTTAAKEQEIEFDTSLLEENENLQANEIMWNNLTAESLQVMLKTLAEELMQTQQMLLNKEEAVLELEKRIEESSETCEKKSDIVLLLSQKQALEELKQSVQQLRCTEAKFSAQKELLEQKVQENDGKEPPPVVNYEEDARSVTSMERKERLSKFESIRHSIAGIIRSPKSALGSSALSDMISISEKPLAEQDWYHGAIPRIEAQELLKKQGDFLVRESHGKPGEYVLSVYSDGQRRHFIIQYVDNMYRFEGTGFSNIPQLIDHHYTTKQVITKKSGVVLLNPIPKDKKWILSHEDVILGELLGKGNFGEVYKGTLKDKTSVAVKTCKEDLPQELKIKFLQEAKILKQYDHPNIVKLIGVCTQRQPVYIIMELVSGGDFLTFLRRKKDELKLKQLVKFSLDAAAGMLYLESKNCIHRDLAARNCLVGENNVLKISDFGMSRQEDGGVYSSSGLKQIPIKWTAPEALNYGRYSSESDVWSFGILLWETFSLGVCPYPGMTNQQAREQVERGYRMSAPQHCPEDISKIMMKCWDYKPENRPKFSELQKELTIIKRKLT
Chain of Calcium/calmodulin-dependent protein kinase type 1B (Homo sapiens) (Q6P2M8 whole entry, the tested form may be a part, canonical isoform): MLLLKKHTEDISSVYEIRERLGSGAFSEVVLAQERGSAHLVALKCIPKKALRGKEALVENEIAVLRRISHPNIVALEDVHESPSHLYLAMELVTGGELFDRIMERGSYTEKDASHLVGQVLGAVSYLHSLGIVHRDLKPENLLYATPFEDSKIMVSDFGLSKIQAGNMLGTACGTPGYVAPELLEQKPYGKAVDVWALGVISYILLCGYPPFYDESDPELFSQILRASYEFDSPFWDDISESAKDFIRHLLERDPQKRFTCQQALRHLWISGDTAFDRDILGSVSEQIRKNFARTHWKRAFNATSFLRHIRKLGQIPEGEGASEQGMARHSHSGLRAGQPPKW

CN1C[C@H](Nc2nc3cc[nH]c3c(=O)n2C)C[C@H](c2ccc3c(c2)OCCO3)C1
7 nM: IC50 [1]
inactive: Activity [2] | Activity [4] | inhibition [5] | inhibition [6] | inhibition [7] | inhibition [8] | inhibition [9] | inhibition [10] | inhibition [11] | inhibition [12] | inhibition [13] | inhibition [14] | inhibition [15] | inhibition [16] | inhibition [17] | inhibition [18] | inhibition [19] | inhibition (Homo sapiens) | inhibition [20] | inhibition [21] | inhibition [22]
active: Activity [3]
